Assay results: article PMC2837366 (Molecular cancer therapeutics, 2010)

What was measured:
[1] = target: T1, PH domain of Akt2 (Homo sapiens, UniProt P31751); assay: SPR competitive binding assay, displacement from PtdIns
T1 sequence (P31751 5-108 limits assumed): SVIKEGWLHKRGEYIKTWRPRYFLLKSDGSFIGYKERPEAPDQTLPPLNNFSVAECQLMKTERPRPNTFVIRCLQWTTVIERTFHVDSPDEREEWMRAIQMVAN

[2] = target: T2, PH domain of PDPK1 (Homo sapiens, UniProt O15530); assay: SPR competitive binding assay, displacement from PtdIns; conditions: for binding to the PH domain of PDKP1: at concentrations up to 50 µM
T2 sequence (O15530 459-550 limits assumed): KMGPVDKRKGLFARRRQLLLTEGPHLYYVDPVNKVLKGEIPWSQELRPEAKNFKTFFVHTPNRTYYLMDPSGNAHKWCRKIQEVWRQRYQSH
Method in brief: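 Binding was measured by SPR on a Biacore 2000 with streptavidin chips carrying biotin-labelled PtdIns(3,4,5)P₃ liposomes. Expressed recombinant human PDPK1 PH domain was competed with increasing test compound concentrations. Ki was the concentration displacing 50% of the PH domain bound to the liposomes without drug. Values are means of 4 determinations.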

[3] = system: PtdIns-3-K/PDPK1/Akt signaling in PC-3 prostate cells; assay: Reverse phase protein array in PC-3 cells; type: cell-based, human; conditions: 0.1 µM, 16 hours, RPPA
Method in brief: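 PC-3 cells were held in serum-free medium for 8 hr. They were then exposed for 16 hr to test compound at 0.1–10 µM, to wortmannin, or to DMSO vehicle. Lysate protein was analysed by quantitative reverse phase protein array with 74 validated PtdIns-3-K/Akt/PDPK1 pathway antibodies. Values are means of 3 determinations, expressed relative to DMSO control.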

[4] = system: BxPC-3 pancreatic, MCF-7 breast or A-549 NSCL cancer xenografts; assay: Antitumor activity, effect of the carbon chain length; type: in vivo, mouse; conditions: 200 mg/kg oral gavage twice a day for 10 days; BxPC-3, MCF-7, A-549 xenografts
Method in brief: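 Female scid mice received about 10⁷ log-phase cells in 0.2 ml PBS subcutaneously in the flank. MCF-7 cells were given in Matrigel, with a 60-day 17-β-estradiol pellet implanted the day before. Mice were stratified into groups of 8 with similar mean tumor volumes. Test compound was given orally in 0.1 ml sesame seed oil; controls received vehicle. Calipers were read twice weekly, with volume = d_short² × d_long ÷ 2. Growth rate over the dosing period was compared with control by Student's t-test. T/C is the treated growth rate as a percent of control.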

[5] = SPR displacement assay, in words

CCCCCCCCCCCCCCc1ccc(S(=O)(=O)Nc2nncs2)cc1 [C-14]
binding to the PH domain of Akt [1, 5]: lower, although still appreciable, binding
binding to the PH domain of PDPK1 [2, 5]: showed binding

NC1(c2ccc(-c3nc4ccn5c(=O)[nH]nc5c4cc3-c3ccccc3)cc2)CCC1 [MK-2206]
binding to the PH domain of Akt [1, 5]: bound very weakly

COC[C@H]1OC(=O)c2coc3c2[C@@]1(C)C1=C(C3=O)[C@@H]2CCC(=O)[C@@]2(C)C[C@H]1OC(C)=O [wortmannin, reference compound]
phospho-Ser241-PDPK1 [3]: reduction
phospho-Ser473-Akt [3]: completely inhibited
phospho-Ser657-protein kinase C (PKC) [3]: decreased
phospho-Thr308-Akt [3]: reduction
total SGK1 [3]: decreased

CCCCCCCCCCCCCCCCCCc1ccc(S(=O)(=O)Nc2nncs2)cc1 [C-18]
binding to the PH domain of Akt [1, 5]: lower, although still appreciable, binding

CN1N=C(N)c2cn([C@@H]3O[C@H](COP(=O)(O)O)[C@@H](O)[C@H]3O)c3ncnc1c23 [triciribine]
binding to the PH domain of Akt ([1]; at concentrations up to 50 µM): None of these compounds bound
binding to the PH domain of PDKP1 [2]: None of these compounds bound

CCCCCCCCCCCCCCCCCCOCC(COP(=O)([O-])OCC[N+](C)(C)C)OC (stereo not shown) [edelfosine]
binding to the PH domain of Akt ([1]; at concentrations up to 50 µM): None of these compounds bound
binding to the PH domain of PDKP1 [2]: None of these compounds bound

CCCCCCCCc1ccc(S(=O)(=O)Nc2nncs2)cc1 [C-8]
antitumor activity (tumor growth rate) [4]: less activity

CCCCCCCCCCCCCCCCc1ccc(S(=O)(=O)Nc2nncs2)cc1 [C-16]
binding to the PH domain of Akt [1, 5]: lower, although still appreciable, binding

CCCCc1ccc(S(=O)(=O)Nc2nncs2)cc1 [C-4]
antitumor activity (tumor growth rate) [4]: very little activity

CCCCCCCCCCCCCCCCCCOP(=O)([O-])OC1CC[N+](C)(C)CC1 [perifosine]
binding to the PH domain of Akt ([1]; at concentrations up to 50 µM): None of these compounds bound
binding to the PH domain of PDKP1 [2]: None of these compounds bound

CCCCCCc1ccc(S(=O)(=O)Nc2nncs2)cc1 [C-6]
antitumor activity (tumor growth rate) [4]: very little activity
